ChEMBL document CHEMBL4251576, “Synthesis and biological evaluation of curcumin inspired imidazo[1,2-a]pyridine analogues as tubulin polymerization inhibitors” (Eur J Med Chem, 2018)
Where a name gives a salt, the structure may show the parent alone.

Columns and labels:
HeLa = assay: Cytotoxicity against human HeLa cells assessed as inhibition of cell viability after 48 hrs by MTT assay; type: functional, cell-based
How it was run: (§1)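 Cells were seeded at 2.5‒5 x 10^3 per well in DMEM or RPMI with 10% FBS and grown 24 h at 37 °C under CO2. Compounds diluted in medium were added alongside vehicle control for 48 h. MTT (0.5 mg/mL) was added for 4 h, formazan dissolved in DMSO and absorbance read at 570 nm. IC50 is the concentration giving 50% loss of viability; mean ± SD of three experiments, each in triplicate.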

HGC-27 = assay: Cytotoxicity against human HGC27 cells assessed as inhibition of cell viability after 48 hrs by MTT assay; type: functional, cell-based; details: HGC-27, 48 h; how it was run: as §1
NCI-H460 [1] = assay: Cytotoxicity against human NCI-H460 cells assessed as inhibition of cell viability after 48 hrs by MTT assay; type: functional, cell-based; details: NCI-H460, 48 h; how it was run: as §1
DU-145 [2] = assay: Cytotoxicity against human DU145 cells assessed as inhibition of cell viability after 48 hrs by MTT assay; type: functional, cell-based; details: DU-145, 48 h; how it was run: as §1
PC-3 [3] = assay: Cytotoxicity against human PC3 cells assessed as inhibition of cell viability after 48 hrs by MTT assay; type: functional, cell-based; details: PC-3, 48 h; how it was run: as §1
4T1 = assay: Cytotoxicity against mouse 4T1 cells assessed as inhibition of cell viability after 48 hrs by MTT assay; type: functional, cell-based; details: 4T1, 48 h; how it was run: as §1
NCI-H460 [4] = assay: Potency index, ratio of curcumin IC50 to test compound IC50 for human NCI-H460 cells; type: functional
DU-145 [5] = assay: Potency index, ratio of curcumin IC50 to test compound IC50 for human DU145 cells; type: functional
PC-3 [6] = assay: Potency index, ratio of curcumin IC50 to test compound IC50 for human PC3 cells; type: functional

Compound | IC50 (HeLa) [µM] | IC50 (HGC-27) [µM] | IC50 (NCI-H460 [1]) [µM] | IC50 (DU-145 [2]) [µM] | IC50 (PC-3 [3]) [µM] | IC50 (4T1) [µM] | Ratio IC50 (NCI-H460 [4]) | Ratio IC50 (DU-145 [5]) | Ratio IC50 (PC-3 [6])
COc1ccc(-c2c(/C=C/C(=O)/C=C/c3cc(OC)c(OC)cc3OC)nc3ccccn23)cc1 | 9.41 | 8.77 | 5.52 | 5.63 | 7.24 | 4.69 | 3.1 | 5.9 | 2.6
COc1ccc(/C=C/C(=O)/C=C/c2nc3ccccn3c2-c2ccc(OC)cc2)cc1 | > 10 | > 10 | > 10 | > 10 | > 10 | > 10 | – | – | –
COc1cc(OC)c(OC)cc1/C=C/C(=O)/C=C/c1nc2ccccn2c1-c1ccccc1 | 1.67 | 5.38 | 2.84 | 3.71 | 2.75 | 1.68 | 6 | 8.9 | 6.8
COc1ccc(-c2c(/C=C/C(=O)/C=C/c3ccc(OC)cc3OC)nc3ccccn23)cc1 | > 10 | > 10 | > 10 | > 10 | > 10 | > 10 | – | – | –
COc1ccc(/C=C/C(=O)/C=C/c2nc3ccccn3c2-c2ccccc2)cc1OC | > 10 | > 10 | > 10 | > 10 | > 10 | > 10 | – | – | –
COc1ccc(/C=C/C(=O)/C=C/c2nc3ccccn3c2-c2ccccc2)cc1 | > 10 | > 10 | > 10 | > 10 | > 10 | > 10 | – | – | –
COc1cccc(-c2c(/C=C/C(=O)/C=C/c3cc(OC)ccc3OC)nc3ccccn23)c1 | > 10 | > 10 | > 10 | > 10 | > 10 | > 10 | – | – | –
COc1ccc(OC)c(/C=C/C(=O)/C=C/c2nc3ccccn3c2-c2ccccc2)c1 | 5.51 | 7.08 | 4.01 | 3.38 | 3.03 | 3.38 | 4.3 | 9.8 | 6.1
COc1ccc(-c2c(/C=C/C(=O)/C=C/c3cc(OC)ccc3OC)nc3ccccn23)cc1 | > 10 | > 10 | > 10 | > 10 | > 10 | > 10 | – | – | –
COc1ccc(/C=C/C(=O)/C=C/c2nc3ccccn3c2-c2cccc(OC)c2)cc1 | > 10 | > 10 | > 10 | > 10 | > 10 | > 10 | – | – | –
COc1cccc(-c2c(/C=C/C(=O)/C=C/c3ccc(OC)cc3OC)nc3ccccn23)c1 | > 10 | > 10 | > 10 | > 10 | > 10 | > 10 | – | – | –
COc1ccc(-c2c(/C=C/C(=O)/C=C/c3ccc(OC)c(OC)c3)nc3ccccn23)cc1 | 6.66 | 7.84 | 4.28 | 4 | 3.64 | 5.61 | 4 | 8.3 | 5.1
COc1cc(/C=C/C(=O)CC(=O)/C=C/c2ccc(O)c(OC)c2)ccc1O [CURCUMIN] | – | – | – | – | 18.7 | – | – | – | –
COc1ccc(/C=C/C(=O)/C=C/c2nc3ccccn3c2-c2ccc(F)c(F)c2)cc1 | > 10 | > 10 | > 10 | > 10 | > 10 | > 10 | – | – | –
COc1ccc(/C=C/C(=O)/C=C/c2nc3ccccn3c2-c2ccccc2)c(OC)c1 | > 10 | > 10 | > 10 | > 10 | > 10 | > 10 | – | – | –
COc1ccc(/C=C/C(=O)/C=C/c2nc3ccccn3c2-c2ccc(F)c(F)c2)cc1OC | 5.58 | 3.38 | 3.01 | 4.87 | 5.43 | 3.45 | 5.7 | 6.8 | 3.4
COc1cc(OC)c(/C=C/C(=O)/C=C/c2nc3ccccn3c2-c2ccccc2)c(OC)c1 | > 10 | > 10 | > 10 | > 10 | > 10 | > 10 | – | – | –
COc1ccc(OC)c(/C=C/C(=O)/C=C/c2nc3ccccn3c2-c2ccc(F)c(F)c2)c1 | 4.93 | 6.35 | 3.11 | 4.19 | 2.84 | 3.27 | 5.5 | 7.9 | 6.6
CC[C@]1(O)C[C@H]2CN(CCc3c([nH]c4ccccc34)[C@@](C(=O)OC)(c3cc4c(cc3OC)N(C=O)[C@H]3[C@@](O)(C(=O)OC)[C@H](OC(C)=O)[C@]5(CC)C=CCN6CC[C@]43[C@@H]65)C2)C1 [VINCRISTINE SULFATE] | – | – | – | 71.8 | – | – | – | – | –
COc1cccc(-c2c(/C=C/C(=O)/C=C/c3ccc(OC)c(OC)c3)nc3ccccn23)c1 | > 10 | > 10 | > 10 | > 10 | > 10 | > 10 | – | – | –
COc1ccc(/C=C/C(=O)/C=C/c2nc3ccccn3c2-c2ccc(F)c(F)c2)c(OC)c1 | 8.41 | 10.3 | 9.53 | 8.46 | 8.94 | 9.72 | 1.8 | 3.9 | 2.1
